Assays:
C3aR1 receptor = assay: Photoaffinity cross-linking of modified TLQP-21 peptide; format: binding, mouse; settings: membranes from 3T3 cells, UV 365 nm 30 min; Figure 1B
human C3aR1 = target: T1, human C3aR1 (Homo sapiens, UniProt Q16581); assay: β-arrestin recruitment assay in HTLA cells transfected with the C3aR1 receptor; format: cell-based; settings: for EC50 times lower than that of C3a: human C3aR1, relative to C3a
T1 sequence (Q16581 1-482): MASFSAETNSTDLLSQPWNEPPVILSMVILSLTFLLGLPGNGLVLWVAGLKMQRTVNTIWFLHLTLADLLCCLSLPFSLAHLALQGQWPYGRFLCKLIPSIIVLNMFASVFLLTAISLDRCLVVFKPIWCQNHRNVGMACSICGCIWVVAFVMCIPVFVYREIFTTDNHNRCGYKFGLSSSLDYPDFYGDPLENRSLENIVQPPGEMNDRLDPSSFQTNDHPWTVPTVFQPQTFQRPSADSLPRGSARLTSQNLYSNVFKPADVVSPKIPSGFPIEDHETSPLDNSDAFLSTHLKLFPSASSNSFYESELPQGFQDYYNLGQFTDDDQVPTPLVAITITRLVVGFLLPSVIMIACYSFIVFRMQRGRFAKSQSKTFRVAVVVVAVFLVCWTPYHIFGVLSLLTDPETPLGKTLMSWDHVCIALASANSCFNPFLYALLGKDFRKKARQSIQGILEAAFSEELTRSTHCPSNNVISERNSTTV

rat stomach fundus = assay: Gastric contraction assay; settings: for biological activity in fundus strip contraction: concentrations up to 10μM
3T3L1 adipocytes = assay: Lipolysis assay in 3T3L1 adipocytes; format: cell-based, mouse; settings: with isoproterenol, 3 hours incubation at 37°C
Outline: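 Adipocytes at day 8 of differentiation in 6-well plates. Starved 3 h in KRH with 1% BSA, then exposed to test compound with or without agonists/antagonists in KRH with 4% BSA. Media collected and heated at 60°C for 20 min to stop enzyme activity. Cells kept for protein content, or trypsinised for diameter and viability. At least three independent replicates.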

AMPK phosphorylation = assay: AMPK phosphorylation, western blotting in 3T3L1 adipocytes; format: cell-based, mouse; settings: anti-Phospho-AMPK(Thr172) western blot
Outline: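 3T3-L1 cells from ATCC, differentiated to adipocytes with fetal bovine serum, dexamethasone, methylisobutylxanthine and insulin. Extracts (about 5×10^5 cells) taken up in SDS reducing sample buffer and run on NuPAGE. Primary antibody overnight at 4°C; tubulin as loading probe; peroxidase-coupled donkey secondaries. Semi-quantitative densitometry; ANOVA with Tukey post hoc tests.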

Molecule: N=C(N)NCCC[C@H](NC(=O)COCC(c1ccccc1)c1ccccc1)C(=O)O [SB290157]
- cross-linking efficiency of modified TLQP-21 peptide in presence of antagonist (C3aR1 receptor): substantial reduction

Molecule: CC(C)C[C@H](NC(=O)[C@@H](N)[C@@H](C)O)C(=O)N[C@@H](CCC(N)=O)C(=O)N1CCC[C@H]1C(=O)N1CCC[C@H]1C(=O)N[C@@H](C)C(=O)N[C@@H](CO)C(=O)N[C@@H](CO)C(=O)N[C@@H](CCCNC(=N)N)C(=O)N[C@@H](CCCNC(=N)N)C(=O)N[C@@H](CCCNC(=N)N)C(=O)N[C@@H](Cc1c[nH]cn1)C(=O)N[C@@H](Cc1ccccc1)C(=O)N[C@@H](Cc1c[nH]cn1)C(=O)N[C@@H](Cc1c[nH]cn1)C(=O)N[C@@H](C)C(=O)N[C@@H](CC(C)C)C(=O)N1CCC[C@H]1C(=O)N1CCC[C@H]1C(=O)N[C@@H](C)C(=O)N[C@@H](CCCNC(=N)N)C(=O)O [TLQP-21]
- EC50 times lower than that of C3a (human C3aR1): approximately 3 times

Molecule: CC(C)C[C@H](NC(=O)[C@H](C)NC(=O)[C@H](CO)NC(=O)[C@@H]1CCCN1C(=O)[C@@H]1CCCN1C(=O)[C@H](CCC(N)=O)NC(=O)[C@H](CC(C)C)NC(=O)[C@@H](N)[C@@H](C)O)C(=O)N[C@@H](CCCNC(=N)N)C(=O)N[C@@H](CCCNC(=N)N)C(=O)N[C@@H](CCCNC(=N)N)C(=O)N[C@@H](Cc1c[nH]cn1)C(=O)N[C@@H](Cc1ccc(O)cc1)C(=O)N[C@@H](Cc1c[nH]cn1)C(=O)N[C@@H](Cc1c[nH]cn1)C(=O)N[C@@H](C)C(=O)N[C@@H](CC(C)C)C(=O)N1CCC[C@H]1C(=O)N1CCC[C@H]1C(=O)N[C@@H](CO)C(=O)N[C@@H](CCCNC(=N)N)C(=O)O [human TLQP-21]
- EC50 times lower than that of C3a (human C3aR1): approximately 22 times

Molecule: C3a: human C3a peptide, first ligand identified for the C3aR1 [reference compound]
- EC50 (human C3aR1; HTLA cells transfected with human C3aR1, Figure 1C): 3000 nM

Molecule: HFHHALPPAR [HFHH-10]
- biological activity (response) in fundus strip contraction (rat stomach fundus; 3μM, compared to mouse TLQP-21): ~ 3%
- biological activity (response) in fundus strip contraction (rat stomach fundus; 6μM): 62%
- biological activity (response) in fundus strip contraction (rat stomach fundus; 10μM): 75%

Molecule: TLQPPASSRRR [TLQP-11]
- biological activity in fundus strip contraction (rat stomach fundus): zero response

Molecule: TLQPPASSRRRHFHHALAPAR [P18A]
- biological activity (response) in fundus strip contraction (rat stomach fundus; 3μM, compared to mouse TLQP-21): ~ 65%

Molecule: TLQPPASSRRRHFHHALPAAR [P19A]
- biological activity (response) in fundus strip contraction (rat stomach fundus; 3μM, compared to mouse TLQP-21): 19%
- biological activity (response) in fundus strip contraction (rat stomach fundus; 6μM): 35%

Molecule: TLQPPASSRRRHFHHALPPAA [R21A]
- biological activity in fundus strip contraction (rat stomach fundus): complete loss of activity
- block of the activity of a subsequent infusion of TLQP-21 (C3aR1 antagonism) (rat stomach fundus; fundus strips, mutant given before TLQP-21): does not block
- potentiation of isoproterenol-induced lipolysis (3T3L1 adipocytes): does not potentiate
- potentiation of AMPK phosphorylation (AMPK phosphorylation): does not potentiate
